Test results published in ChEMBL document CHEMBL1136914, “Synthesis and structure-activity relationships of bengazole A analogs” (2009).
≈ marks a conversion by molar mass, not a printed value. Calls of active or inactive are those of the source. The rule behind the calls is not given here.

Assays:
Candida albicans [1] = assay: Antifungal activity against Candida albicans ATCC 14503 up to 300 ug/disk by paper disk diffusion assay; assay type: functional, organism-based
Summary of the method: (§1)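 Disk diffusion on agar; test material applied as μg per paper disk (doses up to 300 μg/disk); activity read as zone of growth inhibition in mm.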

Candida albicans [2] = assay: Antifungal activity against Candida albicans isolate 96-489 up to 300 ug/disk by paper disk diffusion assay; assay type: functional, organism-based; summary of the method: as §1
Pichia kudriavzevii [3] = assay: Antifungal activity against Candida krusei up to 300 ug/disk by paper disk diffusion assay; assay type: functional, organism-based; summary of the method: as §1
Nakaseomyces glabratus [4] = assay: Antifungal activity against Candida glabrata up to 300 ug/disk by paper disk diffusion assay; assay type: functional, organism-based; summary of the method: as §1
Nakaseomyces glabratus [5] = assay: Antifungal activity against fluconazole-resistant Candida glabrata at 300 ug/disk by disk diffusion assay; assay type: functional; settings: read-out: IZ
Summary of the method: (§2)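 Agar disk diffusion against a panel of five Candida species, including fluconazole-resistant strains. Compound was applied per disk at doses up to 300 μg/disk. Activity was read as the diameter of the zone of growth inhibition, in mm.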

Candida albicans [6] = assay: Antifungal activity against Candida albicans ATCC 14503 at 300 ug/disk by disk diffusion assay; assay type: functional; settings: read-out: IZ; summary of the method: as §1
Candida albicans [7] = assay: Antifungal activity against fluconazole-resistant Candida albicans CDFR1 at 300 ug/disk by disk diffusion assay; assay type: functional; settings: read-out: IZ; summary of the method: as §2
Candida albicans [8] = assay: Antifungal activity against Candida albicans isolate 96-489 at 300 ug/disk by disk diffusion assay; assay type: functional; settings: read-out: IZ; summary of the method: as §2
Pichia kudriavzevii [9] = assay: Antifungal activity against Candida krusei at 300 ug/disk by disk diffusion assay; assay type: functional; settings: read-out: IZ; summary of the method: as §1
Candida albicans [10] = assay: Antifungal activity against fluconazole-resistant Candida albicans CDFR1 […]; assay type: functional
Candida albicans [11] = assay: Antifungal activity against Candida albicans isolate 96-489 at 5 ug/disk by disk diffusion assay; assay type: functional; settings: read-out: IZ; summary of the method: as §1
Candida albicans [12] = assay: Antifungal activity against Candida albicans isolate 96-489 after 24 hrs by microbroth dilution method; assay type: functional; settings: isolate 96-489, 24 h
Summary of the method: (§3)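 Microbroth dilution MIC in RPMI medium, incubated at 37 °C for 24 h; MIC reported in μg/mL.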

Candida albicans [13] = assay: Antifungal activity against fluconazole-resistant Candida albicans CDFR1 at 5 ug/disk by disk diffusion assay; assay type: functional; settings: read-out: IZ; summary of the method: as §2
Candida albicans [14] = assay: Antifungal activity against Candida albicans ATCC 14503 at 5 ug/disk by disk diffusion assay; assay type: functional; settings: read-out: IZ; summary of the method: as §1
Nakaseomyces glabratus [15] = assay: Antifungal activity against fluconazole-resistant Candida glabrata at 5 ug/disk by disk diffusion assay; assay type: functional; settings: read-out: IZ; summary of the method: as §2
Pichia kudriavzevii [16] = assay: Antifungal activity against Candida krusei at 5 ug/disk by disk diffusion assay; assay type: functional; settings: read-out: IZ; summary of the method: as §1
Pichia kudriavzevii [17] = assay: Antifungal activity against Candida krusei after 48 hrs by microbroth dilution method; assay type: functional
Summary of the method: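 Microbroth dilution MIC in RPMI medium at 37 °C, with incubation extended to 48 h; MIC given in μg/mL.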

Candida albicans [18] = assay: Antifungal activity against Candida albicans ATCC 14503 after 24 hrs by microbroth dilution method; assay type: functional; settings: ATCC 14503, 24 h; summary of the method: as §3
Escherichia coli = assay: Antibacterial activity against Escherichia coli; assay type: functional, organism-based
Candida albicans [19] = assay: Antifungal activity against fluconazole-resistant Candida albicans CDFR1 at 10 ug/disk by disk diffusion assay; assay type: functional; settings: read-out: IZ; summary of the method: as §2
Candida albicans [20] = assay: Antifungal activity against Candida albicans isolate 96-489 at 10 ug/disk by disk diffusion assay; assay type: functional; settings: read-out: IZ; summary of the method: as §1
Candida albicans [21] = assay: Antifungal activity against Candida albicans ATCC 14503 at 10 ug/disk by disk diffusion assay; assay type: functional; settings: read-out: IZ; summary of the method: as §2
Staphylococcus aureus = assay: Antibacterial activity against Staphylococcus aureus; assay type: functional, organism-based
Pseudomonas aeruginosa = assay: Antibacterial activity against Pseudomonas aeruginosa; assay type: functional, organism-based
Pichia kudriavzevii [22] = assay: Antifungal activity against Candida krusei at 10 ug/disk by disk diffusion assay; assay type: functional; settings: read-out: IZ; summary of the method: as §1
Nakaseomyces glabratus [23] = assay: Antifungal activity against fluconazole-resistant Candida glabrata at 10 ug/disk by disk diffusion assay; assay type: functional; settings: read-out: IZ; summary of the method: as §2
Candida albicans [24] = assay: Antifungal activity against Candida albicans ATCC 14503; assay type: functional

Structure (SMILES)	Activity (Candida albicans [1])	Activity (Candida albicans [2])	Activity (Pichia kudriavzevii [3])	Activity (Nakaseomyces glabratus [4])	zone of inhibition at 300 µg/disc (Nakaseomyces glabratus [5]) [mm]	zone of inhibition at 300 µg/disc (Candida albicans [6]) [mm]	zone of inhibition at 300 µg/disc (Candida albicans [8]) [mm]	zone of inhibition at 300 µg/disc (Pichia kudriavzevii [9]) [mm]	MIC (Candida albicans [10]) [µg/mL]	also measured
CCCCCCCCCCCCCC(=O)OC(c1cnco1)c1nc(C(CCC)O[Si](C)(C)C(C)(C)C)co1 (stereo not given)	inactive	inactive	inactive	inactive	–	–	–	–	–	–
CCCCCCCCCCCCCC(=O)OC(c1cnc(SC)o1)C(C)(C)C (stereo not given)	–	–	–	–	0	0	0	0	> 32	zone of inhibition at 300 µg/disc (Candida albicans [7]): 0 mm
COc1ccc(C(O)c2cnc(SC)o2)cc1 (stereo not given)	–	–	–	–	–	8	0	0	–	–
C[C@@H](O[Si](C)(C)C(C)(C)C)[C@@H]1OC(C)(C)O[C@@H]1C[C@@H](O)c1cocn1	–	–	–	–	0	8	0	0	> 32	zone of inhibition at 300 µg/disc (Candida albicans [7]): 0 mm
C[C@@H]1[C@H](O)[C@@H](C)/C=C/C=C/C=C/C=C/C=C/C=C/C=C/[C@H](O[C@@H]2O[C@H](C)[C@@H](O)[C@H](N)[C@@H]2O)C[C@@H]2O[C@](O)(C[C@@H](O)C[C@@H](O)[C@H](O)CC[C@@H](O)C[C@@H](O)CC(=O)O[C@H]1C)C[C@H](O)[C@H]2C(=O)O [AMPHOTERICIN B]	–	–	–	–	–	–	–	–	> 32	zone of inhibition at 5 µg/disc (Candida albicans [11]): 12 mm; MIC (Candida albicans [12]): 0.5 µg/mL (≈ 0.541 µM); zone of inhibition at 5 µg/disc (Candida albicans [13]): 23 mm; zone of inhibition at 5 µg/disc (Candida albicans [14]): 22 mm; zone of inhibition at 5 µg/disc (Nakaseomyces glabratus [15]): 19 mm; zone of inhibition at 5 µg/disc (Pichia kudriavzevii [16]): 15 mm; MIC (Pichia kudriavzevii [17]): 0.25 µg/mL (≈ 0.271 µM); MIC (Candida albicans [18]): 0.5 µg/mL (≈ 0.541 µM)
CSc1ncc(C(O)C(C)(C)C)o1 (stereo not given)	–	–	–	–	–	–	–	0	–	–
CCCCCCCCCCCCCC(=O)OC(c1cnco1)c1nc(C(O)CCC)co1 (stereo not given)	inactive	inactive	inactive	inactive	–	–	–	–	–	–
OC(c1ccccc1)c1cnco1 (stereo not given)	–	–	–	–	–	10	–	9	–	–
CCCC(O[Si](C)(C)C(C)(C)C)c1coc(C(O)c2ccco2)n1 (stereo not given)	inactive	inactive	inactive	inactive	–	–	–	–	–	–
CCCCCCCCCCCCCC(=O)OC(c1ccco1)c1nc(C(O)CCC)co1 (stereo not given)	inactive	inactive	inactive	inactive	–	–	–	–	–	–
CCCCCCCCCCCCCC(=O)OC(c1ccc2ccccc2c1)c1cnc(SC)o1 (stereo not given)	–	–	–	–	–	–	–	–	–	MIC (Candida albicans [12]): > 64 µg/mL; MIC (Pichia kudriavzevii [17]): > 64 µg/mL; MIC (Candida albicans [18]): > 64 µg/mL
CCCCCCCCCCCCCC(=O)OC(c1ccc2ccccc2c1)c1cnco1 (stereo not given)	–	–	–	–	–	–	–	–	–	MIC (Candida albicans [12]): > 64 µg/mL; MIC (Pichia kudriavzevii [17]): > 64 µg/mL; MIC (Candida albicans [18]): > 64 µg/mL
CCCCCCCCCCCCCC(=O)OC(c1cnco1)C(C)(C)C (stereo not given)	–	–	–	–	0	0	0	0	> 32	zone of inhibition at 300 µg/disc (Candida albicans [7]): 0 mm
CCCC(O[Si](C)(C)C(C)(C)C)c1coc(C(O)c2ccccc2)n1 (stereo not given)	inactive	inactive	inactive	inactive	–	–	–	–	–	–
CCCCCCCCCCCCCC(=O)OC(c1ccco1)c1nc(C(CCC)O[Si](C)(C)C(C)(C)C)co1 (stereo not given)	inactive	inactive	inactive	inactive	–	–	–	–	–	–
CCCCCCCCCCCCCC(=O)OC(c1ccccc1)c1nc(C(CCC)O[Si](C)(C)C(C)(C)C)co1 (stereo not given)	inactive	inactive	inactive	inactive	–	–	–	–	–	–
C[C@@H](O[Si](C)(C)C(C)(C)C)[C@@H]1OC(C)(C)O[C@@H]1C[C@H](O)c1cocn1	–	–	–	–	0	10	0	9	> 32	zone of inhibition at 300 µg/disc (Candida albicans [7]): 0 mm
CCCCCCCCCCCCCC(=O)OC(c1ccc(Br)cc1)c1cnc(SC)o1 (stereo not given)	–	–	–	–	0	0	0	0	> 32	zone of inhibition at 300 µg/disc (Candida albicans [7]): 0 mm; MIC (Candida albicans [12]): > 64 µg/mL; MIC (Pichia kudriavzevii [17]): > 64 µg/mL; MIC (Candida albicans [18]): > 64 µg/mL
CSc1ncc(C(O)c2ccc(Br)cc2)o1 (stereo not given)	–	–	–	–	–	13	12	9	–	MIC (Candida albicans [12]): 8 µg/mL (≈ 26.7 µM); MIC (Pichia kudriavzevii [17]): 4 µg/mL (≈ 13.3 µM); MIC (Candida albicans [18]): 4 µg/mL (≈ 13.3 µM)
CC(C)(C)C(O)c1cocn1 (stereo not given)	–	–	–	–	0	0	0	0	> 32	zone of inhibition at 300 µg/disc (Candida albicans [7]): 0 mm
CSc1ncc(C(O)c2ccccc2)o1 (stereo not given)	–	–	–	–	–	10	–	9	–	–
CCCCCCCCCCCCCC(=O)O[C@@H](c1cnco1)c1nc([C@@H](O)C[C@@H](O)[C@@H](O)[C@@H](C)O)co1 [BENGAZOLE A]	–	–	–	–	–	–	–	–	> 32	Activity (Escherichia coli): inactive; zone of inhibition at 10 µg/disc (Candida albicans [19]): 50 mm; zone of inhibition at 10 µg/disc (Candida albicans [20]): 15 mm; zone of inhibition at 10 µg/disc (Candida albicans [21]): 50 mm; Activity (Staphylococcus aureus): inactive; MIC (Candida albicans [12]): 1 µg/mL (≈ 1.91 µM); Activity (Pseudomonas aeruginosa): inactive; zone of inhibition at 10 µg/disc (Pichia kudriavzevii [22]): 35 mm; zone of inhibition at 10 µg/disc (Nakaseomyces glabratus [23]): 15 mm; MIC (Candida albicans [24]): 1 µg/mL (≈ 1.91 µM); MIC (Candida albicans [18]): 1 µg/mL (≈ 1.91 µM)
CCCC(O[Si](C)(C)C(C)(C)C)c1coc(C(O)c2cnco2)n1 (stereo not given)	inactive	inactive	inactive	inactive	–	–	–	–	–	–
O=Cc1cocn1	–	–	–	–	10	–	–	–	> 32	–
CCCCCCCCCCCCCC(=O)OC(c1ccccc1)c1nc(C(O)CCC)co1 (stereo not given)	inactive	inactive	inactive	inactive	–	–	–	–	–	–
CCCCCCCCCCCCCC(=O)OC(c1ccccc1)c1cnco1 (stereo not given)	–	–	–	–	0	0	0	0	> 32	zone of inhibition at 300 µg/disc (Candida albicans [7]): 0 mm
OC(c1ccc2ccccc2c1)c1cnco1 (stereo not given)	–	–	–	–	–	10	–	7.5	–	MIC (Candida albicans [12]): 32 µg/mL (≈ 142 µM); MIC (Pichia kudriavzevii [17]): > 64 µg/mL; MIC (Candida albicans [18]): > 64 µg/mL
CCCCCCCCCCCCCC(=O)OC(c1ccccc1)c1cnc(SC)o1 (stereo not given)	–	–	–	–	0	0	0	0	> 32	zone of inhibition at 300 µg/disc (Candida albicans [7]): 0 mm
